Test results: ChEMBL document CHEMBL1146134, “Synthesis and antifungal activity of 6-hydroxycinnolines” (2006)
≈ marks a conversion by molar mass, not a printed value.

Assays:
Assay type in all cases: functional
Candida albicans = test: Antifungal activity against Candida albicans KCCM 50235
Procedure, shortened: (§1)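 Twofold broth dilution MIC in modified Sabouraud dextrose broth. Inoculum approximately 1 × 10⁵ cells/mL. Final agent concentrations ranged 0.2 to 100. Incubated at 37 °C and read after 1 day. MIC determined against 5-fluorocytosine as standard.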

Candida tropicalis = test: Antifungal activity against Candida tropicalis KCCM 50662; procedure, shortened: as §1
Pichia kudriavzevii = test: Antifungal activity against Candida krusei KCCM 11655; procedure, shortened: as §1
Cryptococcus neoformans = test: Antifungal activity against Cryptococcus neoformans KCCM 50564
Procedure, shortened: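 Growth inhibition measured as MIC by twofold broth dilution in modified Sabouraud dextrose broth. Inoculum near 1 × 10⁵ cells/mL. Final agent concentrations spanned 0.2 to 100. 5-Fluorocytosine was run as standard.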

Aspergillus niger = test: Antifungal activity against Aspergillus niger KCTC 1231
Procedure, shortened: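 MIC by twofold serial dilution in modified Sabouraud dextrose broth, with roughly 1 × 10⁵ cells/mL inoculum. Final test concentrations ranged 0.2 to 100. Plates held at 37 °C and read after 2 days. 5-Fluorocytosine served as reference agent.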

Row | SMILES | MIC (Candida albicans) | MIC (Candida tropicalis) | MIC (Pichia kudriavzevii) | MIC (Cryptococcus neoformans) | MIC (Aspergillus niger)
1 | COC(=O)C(C#N)C1=C(Sc2ccc(C)cc2)C(=O)C(C)=C(C)C1=O (stereo not given) | > 50 µg/mL | > 50 µg/mL | 50 µg/mL (≈ 141 µM) | 50 µg/mL (≈ 141 µM) | > 50 µg/mL
2 | COC(=O)c1c(N)nnc2c(C)c(C)c(O)c(Sc3ccc(C)c(C)c3)c12 | > 50 µg/mL | 25 µg/mL (≈ 65.2 µM) | 3.2 µg/mL (≈ 8.34 µM) | 1.6 µg/mL (≈ 4.17 µM) | 12.5 µg/mL (≈ 32.6 µM)
3 | COC(=O)C(C#N)C1=C(Sc2cccc(F)c2)C(=O)C(C)=C(C)C1=O (stereo not given) | 50 µg/mL (≈ 139 µM) | 50 µg/mL (≈ 139 µM) | 25 µg/mL (≈ 69.6 µM) | 50 µg/mL (≈ 139 µM) | 50 µg/mL (≈ 139 µM)
4 | COC(=O)C(C#N)C1=C(Sc2ccc(C)c(C)c2)C(=O)C(C)=C(C)C1=O (stereo not given) | 50 µg/mL (≈ 135 µM) | 50 µg/mL (≈ 135 µM) | > 50 µg/mL | > 50 µg/mL | 50 µg/mL (≈ 135 µM)
5 | COC(=O)c1c(N)nnc2c(C)c(C)c(O)c(Cl)c12 | > 50 µg/mL | 50 µg/mL (≈ 177 µM) | 25 µg/mL (≈ 88.7 µM) | 25 µg/mL (≈ 88.7 µM) | 6.3 µg/mL (≈ 22.4 µM)
6 | COC(=O)C(C#N)C1=C(Sc2ccccc2)C(=O)C(C)=C(C)C1=O (stereo not given) | 50 µg/mL (≈ 146 µM) | 50 µg/mL (≈ 146 µM) | 50 µg/mL (≈ 146 µM) | 12.5 µg/mL (≈ 36.6 µM) | 50 µg/mL (≈ 146 µM)
7 | COC(=O)C(C#N)C1=C(Sc2cccc(C)c2)C(=O)C(C)=C(C)C1=O (stereo not given) | > 50 µg/mL | > 50 µg/mL | 1.6 µg/mL (≈ 4.5 µM) | 50 µg/mL (≈ 141 µM) | > 50 µg/mL
8 | COC(=O)C(C#N)C1=C(Cl)C(=O)C(C)=C(C)C1=O (stereo not given) | 50 µg/mL (≈ 187 µM) | 50 µg/mL (≈ 187 µM) | 25 µg/mL (≈ 93.4 µM) | 6.3 µg/mL (≈ 23.5 µM) | 25 µg/mL (≈ 93.4 µM)
9 | Nc1nc(=O)[nH]cc1F [FLUCYTOSINE] | 6.3 µg/mL (≈ 48.8 µM) | 12.5 µg/mL (≈ 96.8 µM) | 6.3 µg/mL (≈ 48.8 µM) | 12.5 µg/mL (≈ 96.8 µM) | 12.5 µg/mL (≈ 96.8 µM)

Further lines, results first:

Row | MIC (Candida albicans) | MIC (Candida tropicalis) | MIC (Pichia kudriavzevii) | MIC (Cryptococcus neoformans) | MIC (Aspergillus niger) | SMILES
10 | > 50 µg/mL | 25 µg/mL (≈ 67.7 µM) | 3.2 µg/mL (≈ 8.66 µM) | 6.3 µg/mL (≈ 17.1 µM) | 25 µg/mL (≈ 67.7 µM) | COC(=O)c1c(N)nnc2c(C)c(C)c(O)c(Sc3ccc(C)cc3)c12
11 | > 50 µg/mL | > 50 µg/mL | > 50 µg/mL | 1.6 µg/mL (≈ 4.33 µM) | > 50 µg/mL | COC(=O)c1c(N)nnc2c(C)c(C)c(O)c(Sc3cccc(C)c3)c12
12 | > 50 µg/mL | 25 µg/mL (≈ 70.3 µM) | 6.3 µg/mL (≈ 17.7 µM) | 1.6 µg/mL (≈ 4.5 µM) | 12.5 µg/mL (≈ 35.2 µM) | COC(=O)c1c(N)nnc2c(C)c(C)c(O)c(Sc3ccccc3)c12
13 | > 50 µg/mL | 50 µg/mL (≈ 134 µM) | 25 µg/mL (≈ 67 µM) | 6.3 µg/mL (≈ 16.9 µM) | 1.6 µg/mL (≈ 4.28 µM) | COC(=O)c1c(N)nnc2c(C)c(C)c(O)c(Sc3cccc(F)c3)c12
